From ChEMBL document CHEMBL5236609, “Optimization of 1,2,4-Triazole-3-thiones toward Broad-Spectrum Metallo-β-lactamase Inhibitors Showing Potent Synergistic Activity on VIM- and NDM-1-Producing Clinical Isolates” (J Med Chem, 2022)
Blank lines part the entries; values can stand above or below the compound they belong to. The source made the active and inactive calls. The calls are words filed in the database; no cut-off is given here.

Assays:
[1] = Inhibition of bacterial IMP-1 (unknown origin) expressed in Escherichia coli EXPRESS BL21(DE3) assessed as inhibition constant by measuring rate of substrate hydrolysis by UV-visible spectrophotometry; set-up: species or system Bacteria
In short: (§1)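 Reporter-substrate assay with purified MBL (1–70 nM final) in 50 mM HEPES pH 7.5 at 30 °C. […] Inhibitor 0.5–1000 μM final. Ki derived from the v0/vi vs [I] slope assuming competitive inhibition, or from a Dixon plot. Ki given when inhibition >70%, otherwise % inhibition at 100 μM. Triplicate.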

Escherichia coli = test: Antimicrobial activity against blaNDM-1-producing multidrug-resistant Escherichia coli SI-004 clinical isolate assessed as meropenem MIC at 32 ug/ml by broth microdilution method (reference value: 64 ug/ml)
Klebsiella pneumoniae [2] = test: Antimicrobial activity against blaVIM-4-producing multidrug-resistant Klebsiella pneumoniae VA-416/02 clinical isolate assessed as meropenem MIC at 32 ug/ml by broth microdilution method (reference value: […] ug/ml); assay type: functional; details: dose 32 µg/ml
In short: (§2)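 Inoculum was 5×10^4 CFU/well. Each inhibitor was present at a fixed 32 μg/mL, and MICs were also taken without inhibitor.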

[3] = Inhibition of bacterial VIM-1 (unknown origin) expressed in Escherichia coli EXPRESS BL21(DE3) assessed as inhibition constant by measuring rate of substrate hydrolysis by UV-visible spectrophotometry; set-up: species or system Bacteria; in short: as §1
[4] = Inhibition of bacterial VIM-2 (unknown origin) expressed in Escherichia coli EXPRESS BL21(DE3) assessed as inhibition constant by measuring rate of substrate hydrolysis by UV-visible spectrophotometry; set-up: species or system Bacteria; in short: as §1
Klebsiella pneumoniae [5] = test: Antimicrobial activity against blaVIM-1-producing multidrug-resistant Klebsiella pneumoniae K47-25 clinical isolate assessed as meropenem MIC at 32 ug/ml by broth microdilution method (reference value: […] ug/ml); assay type: functional; details: dose 32 µg/ml; in short: as §2
[6] = Inhibition of bacterial VIM-4 (unknown origin) expressed in Escherichia coli EXPRESS BL21(DE3) assessed as inhibition constant by measuring rate of substrate hydrolysis by UV-visible spectrophotometry; set-up: species or system Bacteria; in short: as §1
Pseudomonas aeruginosa = test: Antimicrobial activity against blaVIM-2-producing multidrug-resistant Pseudomonas aeruginosa VA-182/00 clinical isolate assessed as meropenem MIC at 32 ug/ml by broth microdilution method (reference value: 128 ug/ml); assay type: functional; details: dose 32 µg/ml; in short: as §2
[7] = Inhibition of bacterial NDM-1 (unknown origin) expressed in Escherichia coli EXPRESS BL21(DE3) assessed as inhibition constant by measuring rate of substrate hydrolysis by UV-visible spectrophotometry; set-up: species or system Bacteria; in short: as §1
Bacteria [8] = test: Inhibition of bacterial NDM-1 (unknown origin) assessed as ternary complex formation using 10 uM enzyme concentration at 50 uM by native MS analysis
In short: (§3)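 Purified VIM-2 or NDM-1 was given 2 mM TCEP and 2 equiv ZnCl2, incubated 1 h, and dialysed overnight into 100 mM ammonium acetate pH 7.5. Enzyme at 10 μM was then incubated 5 min with 50 μM compound. Positive-mode nanoESI on an Orbitrap, scanning m/z 1000–4000. Species assigned from deconvoluted masses.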

Bacteria [9] = test: Competitive inhibition of bacterial NDM-1 (unknown origin) assessed as Zn(II) content at 48 uM by overnight equilibrium dialysis
In short: (§4)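 VIM-2 or NDM-1 (3 μM final) in 50 mM HEPES pH 7.5 mixed with compound at 0–48 μM. Incubated 1 h on ice, then dialysed overnight at 4 °C against 50 mM HEPES pH 7.5. Zn(II) content measured by atomic absorption at 213.86 nm against a zinc standard curve. Each point averages three samples.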

Bacteria [10] = test: Inhibition of bacterial IMP-1 (unknown origin) expressed in Escherichia coli EXPRESS BL21(DE3) assessed as inhibition constant by measuring rate of substrate hydrolysis at 100 uM by UV-visible spectrophotometry relative to control; in short: as §1
Bacteria [11] = test: Competitive inhibition of bacterial VIM-2 (unknown origin) assessed as Zn(II) content by at 48 uM by overnight equilibrium dialysis; in short: as §4
Bacteria [12] = test: Inhibition of bacterial VIM-2 (unknown origin) assessed as ternary complex formation using 10 uM enzyme concentration at 50 uM by native MS analysis; in short: as §3
[13] = Cytotoxicity against human HeLa cells assessed as LDH release incubated for 24 hrs by membrane integrity assay; assay type: toxicity, cell-based
In short: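 HeLa cells (20,000/well) exposed to compound up to 250 μM for 24 h at 37 °C, 5% CO2 in DMEM with 10% FBS, 4.5 mg/mL glucose and 2 mM L-glutamine. LDH release expressed as % of Triton X-100 maximum lysis; IC50 is the concentration giving 50% cytotoxicity.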

Bacteria [14] = test: Inhibition of bacterial VIM-1 (unknown origin) expressed in Escherichia coli EXPRESS BL21(DE3) assessed as inhibition constant by measuring rate of substrate hydrolysis at 100 uM by UV-visible spectrophotometry relative to control; in short: as §1
Bacteria [15] = test: Inhibition of bacterial VIM-4 (unknown origin) expressed in Escherichia coli EXPRESS BL21(DE3) assessed as inhibition constant by measuring rate of substrate hydrolysis at 100 uM by UV-visible spectrophotometry relative to control; in short: as §1
Bacteria [16] = test: Inhibition of bacterial NDM-1 (unknown origin) expressed in Escherichia coli EXPRESS BL21(DE3) assessed as inhibition constant by measuring rate of substrate hydrolysis at 100 uM by UV-visible spectrophotometry relative to control; in short: as §1
Bacteria [17] = test: Inhibition of bacterial VIM-2 (unknown origin) expressed in Escherichia coli EXPRESS BL21(DE3) assessed as inhibition constant by measuring rate of substrate hydrolysis at 100 uM by UV-visible spectrophotometry relative to control; in short: as §1
[18] = Metabolic stability in CD-1 mouse microsomes assessed as half life at 37 degC by LC-MS/MS analysis; assay type: ADME, Microsome
In short: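 Mouse liver microsomes, mixed gender, at 37 °C for 40 min; propranolol control. Reports t1/2, intrinsic clearance and % intact compound remaining at 40 min.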

[19] = target: Insulin-degrading enzyme (Homo sapiens) (UniProt P14735); test: Inhibition of recombinant human IDE using ATTO 655-Cys-Lys-Leu-Val-Phe-Phe-Ala-Glu-Asp-Trp as substrate at 0.4 uM measured after 45 mins by fluorescence assay relative to control
Chain of Insulin-degrading enzyme (Homo sapiens) (P14735 whole entry): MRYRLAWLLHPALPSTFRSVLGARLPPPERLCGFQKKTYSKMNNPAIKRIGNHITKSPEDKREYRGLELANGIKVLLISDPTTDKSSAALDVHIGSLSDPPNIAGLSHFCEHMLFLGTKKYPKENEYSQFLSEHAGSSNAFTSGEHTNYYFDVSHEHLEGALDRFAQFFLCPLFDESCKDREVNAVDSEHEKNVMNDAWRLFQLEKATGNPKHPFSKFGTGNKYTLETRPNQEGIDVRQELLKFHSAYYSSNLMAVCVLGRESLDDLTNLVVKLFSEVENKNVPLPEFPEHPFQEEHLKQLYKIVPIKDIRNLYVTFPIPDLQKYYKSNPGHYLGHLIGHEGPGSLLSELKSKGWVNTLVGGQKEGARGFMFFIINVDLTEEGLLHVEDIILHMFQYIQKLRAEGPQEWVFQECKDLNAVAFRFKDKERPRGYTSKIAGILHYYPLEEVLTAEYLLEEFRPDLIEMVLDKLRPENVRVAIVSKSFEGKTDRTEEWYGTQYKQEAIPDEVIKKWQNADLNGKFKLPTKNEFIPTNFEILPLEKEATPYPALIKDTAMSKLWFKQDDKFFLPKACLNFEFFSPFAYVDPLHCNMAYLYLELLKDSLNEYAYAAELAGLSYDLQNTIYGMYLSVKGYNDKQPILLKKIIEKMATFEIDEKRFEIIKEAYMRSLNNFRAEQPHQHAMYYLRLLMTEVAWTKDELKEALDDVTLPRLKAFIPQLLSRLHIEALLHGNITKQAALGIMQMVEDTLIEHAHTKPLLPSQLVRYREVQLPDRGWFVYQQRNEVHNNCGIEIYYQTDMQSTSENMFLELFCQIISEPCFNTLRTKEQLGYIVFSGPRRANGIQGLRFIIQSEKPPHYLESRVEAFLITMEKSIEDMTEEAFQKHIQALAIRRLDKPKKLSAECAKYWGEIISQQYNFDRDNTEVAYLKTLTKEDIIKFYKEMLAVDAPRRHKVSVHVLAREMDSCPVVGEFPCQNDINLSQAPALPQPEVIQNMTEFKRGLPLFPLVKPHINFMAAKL

Bacteria [20] = test: Inhibition of bacterial VIM-2 (unknown origin) assessed as Zn(II) content in protein at >5 uM by overnight equilibrium dialysis; in short: as §4
[21] = Inhibition of bacterial Metallo-beta-lactamase IMP-1 (unknown origin); set-up: species or system Bacteria; in short: as §1
[22] = Inhibition of bacterial Metallo-beta-lactamase VIM-1 (unknown origin); set-up: species or system Bacteria; in short: as §1
[23] = Inhibition of bacterial Metallo-beta-lactamase VIM-4 (unknown origin); set-up: species or system Bacteria; in short: as §1
Bacteria [24] = test: Inhibition of bacterial Metallo-beta-lactamase NDM-1 (unknown origin) at 100 uM relative to control; in short: as §1
[25] = Inhibition of bacterial Metallo-beta-lactamase VIM-2 (unknown origin); set-up: species or system Bacteria; in short: as §1

SMILES: O=C(O)[C@H](CCCCn1c(-c2ccccc2)n[nH]c1=S)N(Cc1c[nH]cn1)Cc1c[nH]cn1
Ki [1]: 5000 nM
MIC (Escherichia coli): 0.06 µg/mL
MIC (Klebsiella pneumoniae [2]): 0.03 µg/mL
Ki [3]: 40 nM
Ki [4]: 970 nM
MIC (Klebsiella pneumoniae [5]): 0.03 µg/mL
Ki [6]: 470 nM
MIC (Pseudomonas aeruginosa): 16 µg/mL
Ki [7]: 360 nM

SMILES: O=C(O)[C@H](CCCn1c(-c2ccccc2)n[nH]c1=S)N(Cc1cncs1)Cc1cncs1
inhibition (Bacteria [8]): Active
MIC (Escherichia coli): 32 µg/mL
inhibition (Bacteria [9]): Active
MIC (Klebsiella pneumoniae [2]): 1 µg/mL
Ki [3]: 300 nM
Ki [4]: 100 nM
inhibition (Bacteria [10]): < 30%
MIC (Klebsiella pneumoniae [5]): 1 µg/mL
inhibition (Bacteria [11]): Active
Ki [6]: 140 nM
inhibition (Bacteria [12]): Active
MIC (Pseudomonas aeruginosa): 128 µg/mL
Ki [7]: 28000 nM

SMILES: O=C(O)[C@H](CCCn1c(-c2ccccc2)n[nH]c1=S)N(Cc1ccccn1)Cc1c[nH]cn1
MIC (Escherichia coli): 0.06 µg/mL
CC50 at 24 h [13]: 175000 nM
MIC (Klebsiella pneumoniae [2]): 0.03 µg/mL
Ki [3]: 950 nM
Ki [4]: 640 nM
inhibition (Bacteria [10]): < 30%
MIC (Klebsiella pneumoniae [5]): 0.06 µg/mL
Ki [6]: 560 nM
MIC (Pseudomonas aeruginosa): 8 µg/mL
Ki [7]: 380 nM

SMILES: O=C(O)[C@H](CCCn1c(-c2ccccc2)n[nH]c1=S)N(Cc1ccccc1)Cc1ccccc1
inhibition (Bacteria [14]): 38%
inhibition (Bacteria [15]): 64%
MIC (Escherichia coli): 64 µg/mL
MIC (Klebsiella pneumoniae [2]): 4 µg/mL
inhibition (Bacteria [16]): 32%
inhibition (Bacteria [17]): 63%
inhibition (Bacteria [10]): < 30%
MIC (Klebsiella pneumoniae [5]): 2 µg/mL
MIC (Pseudomonas aeruginosa): 128 µg/mL

half-life [18]: 1.05 h
SMILES: CCOC(=O)[C@H](CCc1ccccc1)N[C@@H](C)C(=O)N1CCC[C@H]1C(=O)O

SMILES: O=C(C[C@H](Cc1ccc2ccccc2c1)n1cc(CNC(=O)c2ccc(F)cc2)nn1)NO
inhibition [19]: 65%

SMILES: O=C(O)[C@@H](CCCn1c(-c2ccccc2)n[nH]c1=S)N(Cc1c[nH]cn1)Cc1c[nH]cn1
inhibition (Bacteria [20]): Active
Ki [1]: 7400 nM
MIC (Escherichia coli): 0.06 µg/mL
MIC (Klebsiella pneumoniae [2]): 0.03 µg/mL
Ki [3]: 170 nM
Ki [4]: 190 nM
MIC (Klebsiella pneumoniae [5]): 0.03 µg/mL
Ki [6]: 110 nM
MIC (Pseudomonas aeruginosa): 8 µg/mL
Ki [7]: 14 nM

SMILES: O=C(O)[C@H](Cn1c(-c2ccccc2)n[nH]c1=S)N(Cc1c[nH]cn1)Cc1c[nH]cn1
Ki [1]: 4200 nM
MIC (Escherichia coli): 0.06 µg/mL
MIC (Klebsiella pneumoniae [2]): 0.03 µg/mL
Ki [3]: 880 nM
Ki [4]: 1500 nM
MIC (Klebsiella pneumoniae [5]): 0.03 µg/mL
Ki [6]: 560 nM
MIC (Pseudomonas aeruginosa): 16 µg/mL
Ki [7]: 40 nM

Ki [21]: Not Active
Ki [22]: 30800 nM
Ki [23]: 1510 nM
inhibition (Bacteria [24]): 35%
Ki [25]: 1950 nM
SMILES: CC(C)(C)OC(=O)N[C@@H](CCCn1c(-c2ccccc2)n[nH]c1=S)C(=O)O
